The sample as a whole holds a higher share of hits than the screen did.
ALR inh: inhibitors of human sulfhydryl oxidase ALR. hit rate 3.8% among 290,000. purified ALR, DTT oxidation, H2O2 HRP-luminol luminescence. AID 485317. inhibition, % (test concentration not listed);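 active = mean replicate inhibition above about 79%, with every replicate also reaching it, limit read from the data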
Target sequence (P55789 whole entry, looked up): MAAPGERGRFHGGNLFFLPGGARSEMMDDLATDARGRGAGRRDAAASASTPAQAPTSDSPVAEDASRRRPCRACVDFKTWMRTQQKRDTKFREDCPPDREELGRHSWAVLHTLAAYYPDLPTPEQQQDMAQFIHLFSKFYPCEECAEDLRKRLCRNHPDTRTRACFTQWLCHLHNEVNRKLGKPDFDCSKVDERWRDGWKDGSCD
T cell modulator: T cell immune modulation candidate; response (vesicle binding), % at 7 µM; AID 2052; 2C CD8+ T cell-vesicle binding, flow cytometry; active compounds read low; hit rate 0.068% among 330,000;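 active = response, share of CD8 T cells binding vesicles, and their 90th percentile fluorescence all below set limits, cut at about 80% in these data, passing the limit was not always enough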;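 note: values below 100% mean blocked vesicle binding to the CD8+ T cells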
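Test system: purified 2C TCR transgenic mouse naive CD8+ T cells. Probe or stimulus: QL9-peptide-loaded Drosophila micro-vesicles bearing Ld, ICAM-1 and B7-1. Incubation: binding step 1.5 h, 37 °C, antibody labelling 20 min, ice. Measured by: flow cytometry of vesicle-bound cells.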
N-glyco inh: N-linked glycosylation inhibition | hit rate 0.23% among 360,000 | AID 588692 | reporter increase, % at 12.5 µM | D54 ERlucT glycosylation luciferase reporter, 24 h; percent of 100 nM tunicamycin response;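 active = mean luciferase reporter signal, scaled so untreated is 0 and the glycosylation-blocking control 100, at or above a set limit in every replicate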;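 note: luciferase carries N-glycosylation sites so blocking glycosylation raises the light; 0% = median of neutral control wells and 100% = median of 100 nM tunicamycin wells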
* marks the source's active call; other numbers are inactive results; i = inactive; . = no result shown.

SMILES	ALR inh	T cell modulator	N-glyco inh
Cc1ccccc1-n1c(SCC(=O)Nc2c(C)cccc2C)nc(O)cc1=O	-9	502	0
c1ccc(CCC2CCCCN2Cc2cn[nH]c2-c2cc3ccccc3o2)nc1 (configuration not stated)	-24	213	0
COC(=O)C1N[C@@H]([C@@H](NC(=O)COc2ccccc2)C(=O)NCc2ccc(OC)cc2)SC1(C)C (some centres not stated)	-3	.	3
COc1cc(NC(=S)N2CCCC2)cc(OC)c1	-12	0	1
C=CCC1(CC=C)CCCN1C(=O)Cn1nnnc1CN(C)C(C)C	0	337	1
Cn1cccc1CC(=O)N/N=C/c1ccc([N+](=O)[O-])cc1	99*	911	1
COc1ccc(NC(=O)C2CC(c3ccccc3Cl)=NO2)cc1 (configuration not stated)	0	189	0
COc1ccc2nc(SCC(=O)Nc3ccc4c(c3)CCC4)[nH]c2c1	-21	202	1
Cc1ccc(Cl)cc1NC(=O)CSc1sc2c(O)cc(=O)[nH]c2c1C#N	92*	351	2
O=C(CCNS(=O)(=O)c1ccc(Br)cc1)NCc1ccc(F)cc1	-1	292	1
Cc1ccc2c(c1)[C@H]1[C@H](CO2)[C@H](c2ccccc2)[C@]2(C)C(=O)Nc3cc(F)ccc3C(=O)N12	0	306	9
COc1ccc(N2CCN(C(=O)NC3CCCCC3)CC2)cc1	81*	269	0
Cc1ccc(C)c(S(=O)(=O)Nc2ccc(O)c3ccccc23)c1	85*	352	9
COc1ccc2c(C)cc(SCC(=O)NC3CCCC3)nc2c1	.	211	-1
CCCS(=O)(=O)N1CCc2ccc(NC(=O)C3CCCO3)cc2C1 (configuration not stated)	-2	326	-1
S=C(c1c[nH]c2ccc(Br)cc12)N1CCOCC1	99*	603	-2
COC(=O)c1c(C(=O)OC)c(-c2ccc(Cl)c(Cl)c2)n2c1CCC2	-11	346	-1
CCOC(=O)C1(Cc2ccc(OC)cc2)CCN(C(=O)c2cc3ccccc3[nH]2)CC1	-17	154	-6
CC1(C(=O)NS(=O)(=O)c2cccs2)CCN1C(=O)CC1CCCCC1 (configuration not stated)	.	.	2
Nn1c(SCc2cn3ccccc3n2)nnc1-c1ccncc1	-1	306	7
O=C(Nc1ccc(Cl)c(Cl)c1)Nc1cc(S(=O)(=O)N2CCOCC2)ccc1N1CCCC1	-2	330	-5
CC1CCN(C(=O)N2c3ccccc3Sc3ccccc32)CC1	89*	184	-9
N#Cc1cnc2nc1NCCCCCCC2	.	.	-2
CCCCNC(=O)CS(=O)Cc1nc(-c2cccc(Cl)c2)oc1C (configuration not stated)	100*	647	1
O=C(C(c1ccccc1)c1ccccc1)N1CC[C@@]2(O)CCCC[C@H]2C1	6	537	0
SMILES	ALR inh	T cell modulator	N-glyco inh
COc1ccc([N+](=O)[O-])cc1NC(=O)C(C)Sc1nc(-c2ccccc2)cs1 (configuration not stated)	-2	0.0*	-3
COc1cc(/C=N/Nc2ncc(C(F)(F)F)cc2Cl)cc(OC)c1O	99*	i	5
CCOC(=O)C1=C(N)OC2=C(C(=O)CCC2)C1c1ccccc1OCC (configuration not stated)	78*	793	1
COc1ccc(OC(=O)c2ccncc2)cc1	1	307	-1
O=C(Cc1ccccc1F)Nc1cc(Cl)ccc1N1CCCC1	.	467	-3
CCOCCCNC(=O)C(NC(=O)Cc1c[nH]c2ccccc12)c1ccccc1 (configuration not stated)	.	176	0
CCOc1ccc(NC(=O)C(C)SC(N)=O)cc1 (configuration not stated)	99*	0	2
C/C(CC(=O)Nc1ccc(N(C)C)cc1)=N\NC(=O)c1ccc([N+](=O)[O-])cc1	95*	182	2
CCn1c(SCC(=O)N(C)CC(=O)Nc2ccc(F)c(F)c2F)nnc1-c1ccco1	-1	505	-1
Cc1ccc2c(c1)c1c(n2CC(O)CNC(CO)(CO)CO)CCCC1 (configuration not stated)	96*	361	-1
COc1ccccc1N1CCN(S(=O)(=O)c2cccc(F)c2)CC1	97*	678	-2
CN(C)c1ccc(C(CNC(=O)c2cccs2)N(C)C)cc1 (configuration not stated)	68	324	1
CN1CCN(C(c2ccc(Br)cc2)c2cc(Cl)c3cccnc3c2O)CC1 (configuration not stated)	17	323	37*
O=C1NCCN1C(=O)c1ccco1	-5	418	-1
O=C1Nc2ccccc2N(O)N1c1cc(-c2cccc(Cl)c2)no1	79*	839	0
N#CC1(NC(=O)COC(=O)CCCN=C2NS(=O)(=O)c3ccccc32)CCCCC1	-5	i	1
CCN(C(=O)C1CCCN1S(=O)(=O)c1ccc2c(c1)n(C)c(=O)c(=O)n2C)c1ccccc1 (configuration not stated)	-4	32*	1
Cc1nonc1C(=O)N/N=C/c1ccc(O)c(O)c1	54	152	-8
CCC(NC(=O)Cc1c(C)c2ccc(OC)c(C)c2oc1=O)C(=O)NC(Cc1ccc(Cl)cc1)C(=O)O (configuration not stated)	-4	222	1
Cc1ccc(CNC(=O)CSc2nc3ccccc3c(=O)n2CCCO)cc1	-5	606	3
Brc1ccc(-c2nc3ncccn3c2NC2CCCCC2)o1	99*	424	-1
O=C(CC(=O)NCCc1ccccc1)NCCc1ccccc1	-9	169	1
CCOC(=O)c1c(C)[nH]c(C(=O)COC(=O)c2ccc(N3CCCC3=O)cc2)c1C	.	308	3
COc1ccccc1-n1c(SCC(=O)Nc2ccc(C)cc2)nc(O)cc1=O	98*	206	1
Nc1ccc2oc(-c3ccccc3Cl)nc2c1	.	346	-13
SMILES	ALR inh	T cell modulator	N-glyco inh
CCCCNS(=O)(=O)c1cccc(NC(=O)[C@@H]2O[C@H](CO)[C@H](O)[C@H](O)[C@H]2O)c1	.	.	0
CN(Cc1ccccc1)Cc1nc2scc(-c3ccccc3)c2c(=O)[nH]1	4	601	0
O=C(NCCCn1ccnc1)c1cc(-c2cccs2)on1	-4	161	155*
CCN(c1ccccc1)S(=O)(=O)c1ccc(C(=O)NCc2ccco2)cc1	.	280	-4
O=C(NCC1CCCO1)c1cc(-c2ccccc2)on1 (configuration not stated)	-4	135	34*
CC(C)CC1(C(=O)NCc2cc(F)cc(C(F)(F)F)c2)C=CCN1C(=O)c1ccccc1 (configuration not stated)	-15	.	-2
OCCOCCN1CCN(C2=Nc3ccccc3Sc3ccccc32)CC1	4	579	-3
Cc1ncc([N+](=O)[O-])n1Cc1ccccc1	-6	163	1
O=C(CCC(=O)N1CCN(c2cccc(Cl)c2)CC1)N1CCN(c2ccccc2)CC1	98*	313	0
COC(=O)[C@H]1C[C@@]2(O)CN(S(=O)(=O)c3ccc(C)cc3)C[C@@]2(OC(=O)NCc2ccccc2)C[C@H]1C(=O)OC	.	.	1
CCC(=O)Nc1ccc(-c2csc(C)n2)cc1	2	133	1
CC(C)C(=O)n1nc(-c2cccnc2)nc1NCc1cccs1	97*	649	0

Compound activity: PubChem, several laboratories
